Calls of active or inactive are those of the source. The calls are words filed in the database; no cut-off is given here.

The first assay relates to Rattus norvegicus. In words: Antihyperlipidemic activity in Triton-induced dyslipidemic Wistar rat model assessed as reduction in phospholipid level at 100 mg/kg, po. The class given is functional. Details: scale not given: the % may be the effect or the level left. In outline:
(§1)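 Male Wistar rats, 8−10 weeks, about 160 g, fed normal pellet diet. Triton X-100 given at 400 mg/kg ip; compound given orally in 1% gum acacia. Retro-orbital blood taken 18 h after Triton and serum separated at 1500g for 10 min. TG and cholesterol measured by kit. Mean % change versus dyslipidemic control, 5 animals.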
As to `CC(C)(C)NCC(O)COc1ccc2oc(-c3ccc(O)c(O)c3)cc(=O)c2c1` (stereo not given), the Activity is 23%.
As for `Cc1ccccc1COc1cc(OCc2ccccc2C)cc(-c2cc(=O)c3ccc(OCC(O)CNC(C)C)cc3o2)c1` (stereo not given), the Activity is 24.1%.
On the same count and under the same terms, with `Cc1ccc(COc2cc(OCc3ccc(C)cc3)cc(-c3cc(=O)c4ccc(OCC(O)CNC(C)C)cc4o3)c2)cc1` (stereo not given) the figure was 26.5%; with `COc1cc(-c2cc(=O)c3ccc(OCC(O)CNC(C)(C)C)cc3o2)cc(OC)c1OC` (stereo not given), 26%.
Regarding `CC(C)NCC(O)COc1ccc2c(=O)cc(-c3cc(OCc4ccccc4Cl)cc(OCc4ccccc4Cl)c3)oc2c1` (stereo not given), the Activity was 20.2%.
On to `CC(C)NCC(O)COc1ccc2c(=O)cc(-c3cc(OCc4cc(Cl)cc(Cl)c4)cc(OCc4cc(Cl)cc(Cl)c4)c3)oc2c1` (stereo not given), for which the Activity worked out at 11.8%.
Consider `CC(C)(C)NCC(O)COc1ccc2c(=O)cc(-c3cc(OCc4cc(Cl)cc(Cl)c4)cc(OCc4cc(Cl)cc(Cl)c4)c3)oc2c1` (stereo not given), for which the Activity came to 12.2%.
As to `CC(C)(C)NCC(O)COc1ccc2c(=O)cc(-c3ccc(OCc4ccccc4)c(OCc4ccccc4)c3)oc2c1` (stereo not given), the Activity is 12%.
In the case of `Cc1ccc(COc2cc(OCc3ccc(C)cc3)cc(-c3cc(=O)c4ccc(OCC(O)CNCc5ccccc5)cc4o3)c2)cc1` (stereo not given), the Activity came out at 20.8%.
The same measure, in the same setting: with `COc1cc(-c2cc(=O)c3ccc(OCC(O)CNC(C)C)cc3o2)cc(OC)c1OC` (stereo not given) the figure was 16%.
With `O=c1cc(-c2cc(OCc3ccccc3)cc(OCc3ccccc3)c2)oc2cc(OCC(O)CN3CCN(c4ccccc4)CC3)ccc12` (stereo not given), the Activity worked out at 21%.
As to `COc1cc(-c2cc(=O)c3ccc(OCC(O)CN4CCN(c5ccccc5)CC4)cc3o2)cc(OC)c1OC` (stereo not given), the Activity was determined as 8%.
Take `CC(C)(C)NCC(O)COc1ccc2oc(-c3ccc(OCc4ccccc4)c(OCc4ccccc4)c3)cc(=O)c2c1` (stereo not given): the Activity is recorded as 12%.

Another assay has as its system Rattus norvegicus. In words: Antihyperlipidemic activity in Triton-induced dyslipidemic Wistar rat model assessed as reduction in cholesterol level at 100 mg/kg, po. It is filed as functional. Also on record: scale not given: the % may be the effect or the level left. In short, it runs like this:
as §1
As for `CC(C)(C)NCC(O)COc1ccc2oc(-c3ccc(O)c(O)c3)cc(=O)c2c1` (stereo not given), the Activity is recorded as 24%.
Take `Cc1ccccc1COc1cc(OCc2ccccc2C)cc(-c2cc(=O)c3ccc(OCC(O)CNC(C)C)cc3o2)c1` (stereo not given): the Activity stood at 13.5%.
Consider `Cc1ccc(COc2cc(OCc3ccc(C)cc3)cc(-c3cc(=O)c4ccc(OCC(O)CNC(C)C)cc4o3)c2)cc1` (stereo not given), for which the Activity is on record as 20.3%.
As to `COc1cc(-c2cc(=O)c3ccc(OCC(O)CNC(C)(C)C)cc3o2)cc(OC)c1OC` (stereo not given), the Activity is given as 24%.
On to `CC(C)NCC(O)COc1ccc2c(=O)cc(-c3cc(OCc4ccccc4Cl)cc(OCc4ccccc4Cl)c3)oc2c1` (stereo not given), for which the Activity is 12.1%.
For `CC(C)NCC(O)COc1ccc2c(=O)cc(-c3cc(OCc4cc(Cl)cc(Cl)c4)cc(OCc4cc(Cl)cc(Cl)c4)c3)oc2c1` (stereo not given), the Activity was 22.2%.
With `CC(C)(C)NCC(O)COc1ccc2c(=O)cc(-c3cc(OCc4cc(Cl)cc(Cl)c4)cc(OCc4cc(Cl)cc(Cl)c4)c3)oc2c1` (stereo not given), the Activity is 8.93%.
Regarding `CC(C)(C)NCC(O)COc1ccc2c(=O)cc(-c3ccc(OCc4ccccc4)c(OCc4ccccc4)c3)oc2c1` (stereo not given), the Activity is reported as 23%.
For `Cc1ccc(COc2cc(OCc3ccc(C)cc3)cc(-c3cc(=O)c4ccc(OCC(O)CNCc5ccccc5)cc4o3)c2)cc1` (stereo not given), the Activity is recorded as 16.5%.
Still for that read-out and setting: with `COc1cc(-c2cc(=O)c3ccc(OCC(O)CNC(C)C)cc3o2)cc(OC)c1OC` (stereo not given) the figure was 18%.
In the case of `O=c1cc(-c2cc(OCc3ccccc3)cc(OCc3ccccc3)c2)oc2cc(OCC(O)CN3CCN(c4ccccc4)CC3)ccc12` (stereo not given), the Activity worked out at 24%.
As for `COc1cc(-c2cc(=O)c3ccc(OCC(O)CN4CCN(c5ccccc5)CC4)cc3o2)cc(OC)c1OC` (stereo not given), the Activity was determined as 19%.
Consider `CC(C)(C)NCC(O)COc1ccc2oc(-c3ccc(OCc4ccccc4)c(OCc4ccccc4)c3)cc(=O)c2c1` (stereo not given), for which the Activity turned out to be 21%.

The next assay has as its system Rattus norvegicus. In words: Antihyperlipidemic activity in Triton-induced dyslipidemic Wistar rat model assessed as reduction in triglyceride level at 100 mg/kg, po. The class given is functional. Also on record: scale not given: the % may be the effect or the level left. In short, it runs like this: as §1
`CC(C)(C)NCC(O)COc1ccc2oc(-c3ccc(O)c(O)c3)cc(=O)c2c1` (stereo not given): the Activity was 25%.
`Cc1ccccc1COc1cc(OCc2ccccc2C)cc(-c2cc(=O)c3ccc(OCC(O)CNC(C)C)cc3o2)c1` (stereo not given): the Activity is recorded as 26.2%.
With `Cc1ccc(COc2cc(OCc3ccc(C)cc3)cc(-c3cc(=O)c4ccc(OCC(O)CNC(C)C)cc4o3)c2)cc1` (stereo not given), the Activity is listed as 25.6%.
On to `COc1cc(-c2cc(=O)c3ccc(OCC(O)CNC(C)(C)C)cc3o2)cc(OC)c1OC` (stereo not given), for which the Activity was found to be 28%.
As to `CC(C)NCC(O)COc1ccc2c(=O)cc(-c3cc(OCc4ccccc4Cl)cc(OCc4ccccc4Cl)c3)oc2c1` (stereo not given), the Activity was determined as 30.2%.
Consider `CC(C)NCC(O)COc1ccc2c(=O)cc(-c3cc(OCc4cc(Cl)cc(Cl)c4)cc(OCc4cc(Cl)cc(Cl)c4)c3)oc2c1` (stereo not given), for which the Activity was 26%.
As for `CC(C)(C)NCC(O)COc1ccc2c(=O)cc(-c3cc(OCc4cc(Cl)cc(Cl)c4)cc(OCc4cc(Cl)cc(Cl)c4)c3)oc2c1` (stereo not given), the Activity was 11.3%.
Consider `CC(C)(C)NCC(O)COc1ccc2c(=O)cc(-c3ccc(OCc4ccccc4)c(OCc4ccccc4)c3)oc2c1` (stereo not given), for which the Activity is listed as 16%.
Same read-out and setting: the value for `Cc1ccc(COc2cc(OCc3ccc(C)cc3)cc(-c3cc(=O)c4ccc(OCC(O)CNCc5ccccc5)cc4o3)c2)cc1` (stereo not given) was 27.2%.
For `COc1cc(-c2cc(=O)c3ccc(OCC(O)CNC(C)C)cc3o2)cc(OC)c1OC` (stereo not given), the Activity is given as 19%.
Turning to `O=c1cc(-c2cc(OCc3ccccc3)cc(OCc3ccccc3)c2)oc2cc(OCC(O)CN3CCN(c4ccccc4)CC3)ccc12` (stereo not given), the Activity was determined as 17%.
In the case of `COc1cc(-c2cc(=O)c3ccc(OCC(O)CN4CCN(c5ccccc5)CC4)cc3o2)cc(OC)c1OC` (stereo not given), the Activity came to 23%.
On the same count and under the same terms, with `CC(C)(C)NCC(O)COc1ccc2oc(-c3ccc(OCc4ccccc4)c(OCc4ccccc4)c3)cc(=O)c2c1` (stereo not given) the figure was 17%.

For a further assay, the system named is Rattus norvegicus. In words: Antidiabetic activity in sucrose loaded Wistar rat model assessed as reduction in glucose levels at 100 mg/kg, po. The class given is functional. Also on record: scale not given: the % may be the effect or the level left.
Regarding `COc1ccc(-c2cc(=O)c3ccc(OCC(O)CNC(C)C)cc3o2)cc1OC` (stereo not given), the Activity is 23.9%.
`Cc1ccccc1COc1cc(OCc2ccccc2C)cc(-c2cc(=O)c3ccc(OCC(O)CNC(C)C)cc3o2)c1` (stereo not given): the Activity came out at 4.65%.
The same measure, in the same setting: the value for `Cc1ccc(COc2cc(OCc3ccc(C)cc3)cc(-c3cc(=O)c4ccc(OCC(O)CNC(C)C)cc4o3)c2)cc1` (stereo not given) was 51.6%.
Turning to `COc1cc(-c2cc(=O)c3ccc(OCC(O)CNC(C)(C)C)cc3o2)cc(OC)c1OC` (stereo not given), the result was inactive.
With `CC(C)NCC(O)COc1ccc2c(=O)cc(-c3cc(OCc4ccccc4Cl)cc(OCc4ccccc4Cl)c3)oc2c1` (stereo not given), the Activity is 12.6%.
The same measure, in the same setting: with `CC(C)NCC(O)COc1ccc2c(=O)cc(-c3cc(OCc4cc(Cl)cc(Cl)c4)cc(OCc4cc(Cl)cc(Cl)c4)c3)oc2c1` (stereo not given) the figure was 32.7%.
Regarding `CC(C)(C)NCC(O)COc1ccc2c(=O)cc(-c3cc(OCc4cc(Cl)cc(Cl)c4)cc(OCc4cc(Cl)cc(Cl)c4)c3)oc2c1` (stereo not given), the Activity turned out to be 25.9%.
On the same count and under the same terms, with `CC(C)(C)NCC(O)COc1ccc2c(=O)cc(-c3ccc(OCc4ccccc4)c(OCc4ccccc4)c3)oc2c1` (stereo not given) the figure was 15.9%.
`Cc1ccc(COc2cc(OCc3ccc(C)cc3)cc(-c3cc(=O)c4ccc(OCC(O)CNCc5ccccc5)cc4o3)c2)cc1` (stereo not given): the Activity was 32%.
Consider `COc1cc(-c2cc(=O)c3ccc(OCC(O)CNC(C)C)cc3o2)cc(OC)c1OC` (stereo not given), for which the Activity stood at 20.7%.
With `CC(C)(C)NCC(O)COc1ccc2oc(-c3ccc(OCc4ccccc4)c(OCc4ccccc4)c3)cc(=O)c2c1` (stereo not given), the Activity amounted to 21.8%.

The test system of another assay is Rattus norvegicus. Put plainly: Antidiabetic activity in sucrose challenged streptozotocin-induced diabetic Sprague-Dawley rat model assessed as reduction in glucose levels at 100 mg/kg, po measured after 5 hrs. Details: scale not given: the % may be the effect or the level left. It is filed as functional.
For the compound `COc1ccc(-c2cc(=O)c3ccc(OCC(O)CNC(C)C)cc3o2)cc1OC` (stereo not given), the Activity was 13.8%.
As for `CC(C)(C)NCC(O)COc1ccc2oc(-c3ccc(O)c(O)c3)cc(=O)c2c1` (stereo not given), the outcome was inactive.
Regarding `Cc1ccc(COc2cc(OCc3ccc(C)cc3)cc(-c3cc(=O)c4ccc(OCC(O)CNC(C)C)cc4o3)c2)cc1` (stereo not given), the Activity came to 22.8%.
Regarding `CC(C)NCC(O)COc1ccc2c(=O)cc(-c3cc(OCc4ccccc4Cl)cc(OCc4ccccc4Cl)c3)oc2c1` (stereo not given), the Activity was determined as 6.83%.
Still for that read-out and setting: with `CC(C)NCC(O)COc1ccc2c(=O)cc(-c3cc(OCc4cc(Cl)cc(Cl)c4)cc(OCc4cc(Cl)cc(Cl)c4)c3)oc2c1` (stereo not given) the figure was 22.1%; with `CC(C)(C)NCC(O)COc1ccc2c(=O)cc(-c3cc(OCc4cc(Cl)cc(Cl)c4)cc(OCc4cc(Cl)cc(Cl)c4)c3)oc2c1` (stereo not given), 14.2%; with `CC(C)(C)NCC(O)COc1ccc2c(=O)cc(-c3ccc(OCc4ccccc4)c(OCc4ccccc4)c3)oc2c1` (stereo not given), 11.8%.
`Cc1ccc(COc2cc(OCc3ccc(C)cc3)cc(-c3cc(=O)c4ccc(OCC(O)CNCc5ccccc5)cc4o3)c2)cc1` (stereo not given): the Activity stood at 26.2%.
The same measure, in the same setting: the value for `O=c1cc(-c2cc(OCc3ccccc3)cc(OCc3ccccc3)c2)oc2cc(OCC(O)CN3CCN(c4ccccc4)CC3)ccc12` (stereo not given) was 14.3%; that for `COc1cc(-c2cc(=O)c3ccc(OCC(O)CN4CCN(c5ccccc5)CC4)cc3o2)cc(OC)c1OC` (stereo not given) was 2.36%.

The subject of a further assay is Rattus norvegicus. Put plainly: Antidiabetic activity in sucrose challenged streptozotocin-induced diabetic Sprague-Dawley rat model assessed as reduction in glucose levels at 100 mg/kg, po measured after 24 hrs. It is filed as functional. Details: scale not given: the % may be the effect or the level left.
With `COc1ccc(-c2cc(=O)c3ccc(OCC(O)CNC(C)C)cc3o2)cc1OC` (stereo not given), the Activity amounted to 6.83%.
For the compound `CC(C)(C)NCC(O)COc1ccc2oc(-c3ccc(O)c(O)c3)cc(=O)c2c1` (stereo not given), the result was inactive.
For the compound `Cc1ccc(COc2cc(OCc3ccc(C)cc3)cc(-c3cc(=O)c4ccc(OCC(O)CNC(C)C)cc4o3)c2)cc1` (stereo not given), the Activity came to 11.9%.
In the case of `CC(C)NCC(O)COc1ccc2c(=O)cc(-c3cc(OCc4ccccc4Cl)cc(OCc4ccccc4Cl)c3)oc2c1` (stereo not given), the outcome was inactive.
On the same count and under the same terms, with `CC(C)NCC(O)COc1ccc2c(=O)cc(-c3cc(OCc4cc(Cl)cc(Cl)c4)cc(OCc4cc(Cl)cc(Cl)c4)c3)oc2c1` (stereo not given) the figure was 16.2%.
Regarding `CC(C)(C)NCC(O)COc1ccc2c(=O)cc(-c3cc(OCc4cc(Cl)cc(Cl)c4)cc(OCc4cc(Cl)cc(Cl)c4)c3)oc2c1` (stereo not given), the result was inactive.
`CC(C)(C)NCC(O)COc1ccc2c(=O)cc(-c3ccc(OCc4ccccc4)c(OCc4ccccc4)c3)oc2c1` (stereo not given): the Activity is 0.89%.
As for `Cc1ccc(COc2cc(OCc3ccc(C)cc3)cc(-c3cc(=O)c4ccc(OCC(O)CNCc5ccccc5)cc4o3)c2)cc1` (stereo not given), the Activity stood at 17.9%.
Same read-out and setting: with `COc1cc(-c2cc(=O)c3ccc(OCC(O)CN4CCN(c5ccccc5)CC4)cc3o2)cc(OC)c1OC` (stereo not given) the figure was 0.24%.
Turning to `CC(C)(C)NCC(O)COc1ccc2oc(-c3ccc(OCc4ccccc4)c(OCc4ccccc4)c3)cc(=O)c2c1` (stereo not given), the Activity came out at 0.36%.
